Series [1] concerns the target T1, Cholesteryl ester transfer protein (Homo sapiens, UniProt P11597).
T1 sequence (P11597 whole entry): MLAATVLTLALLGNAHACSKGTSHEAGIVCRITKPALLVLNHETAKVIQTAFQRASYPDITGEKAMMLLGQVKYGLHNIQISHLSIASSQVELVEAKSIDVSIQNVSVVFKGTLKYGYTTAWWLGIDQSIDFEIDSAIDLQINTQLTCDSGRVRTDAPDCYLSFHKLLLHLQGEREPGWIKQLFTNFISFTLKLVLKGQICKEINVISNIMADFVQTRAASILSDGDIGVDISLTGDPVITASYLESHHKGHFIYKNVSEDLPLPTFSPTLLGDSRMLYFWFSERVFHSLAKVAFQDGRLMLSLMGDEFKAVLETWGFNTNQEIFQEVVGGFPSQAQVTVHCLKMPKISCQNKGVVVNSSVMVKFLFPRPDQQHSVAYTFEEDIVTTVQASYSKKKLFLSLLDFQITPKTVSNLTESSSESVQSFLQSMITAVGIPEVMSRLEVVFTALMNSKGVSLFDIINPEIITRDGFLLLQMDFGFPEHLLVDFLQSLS
In words: Inhibition of CETP assessed as cholesterol ester transfer after 4 hrs by microemulsion based fluorescence assay. Summed up: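 CETP-containing sample (1–3 µg CETP enriched from human plasma) incubated at 37 °C for 4 h with compound in DMSO and a liposome emulsion (1 vol donor, 1 vol buffer, 2 vol acceptor). Liposomes were made by dioxane injection into 50 mM Tris/HCl pH 7.3, 150 mM NaCl, 2 mM EDTA, then sonicated. Read-out was the fluorescence increase versus a DMSO control.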

For series [2], the target named is T1, Cholesteryl ester transfer protein. In words: Inhibition of human plasma CETP assessed as [3H]cholesterol ester transfer after 18 hrs by scintillation proximity assay. Type of series: cell-free. In short, it runs like this:
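Scintillation proximity assay. HDL-³H-cholesteryl ester (~50,000 cpm) and biotin-LDL were incubated at 37 °C for 18 h with CETP (1 mg/ml stock) in […]/0.15 M NaCl/0.1% BSA/0.05% NaN₃ pH 7.4. Compound was dissolved in 10% DMSO/1% BSA. Streptavidin SPA beads were added with 1 h shaking, then scintillation counting. Buffer-only and CETP incubations served as controls.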
(In general: In a scintillation proximity assay essentially only radioactivity close to the scintillant gives light.)

Series [3] has the same target. In words: Inhibition of human plasma CETP assessed as cholesterol ester transfer after 24 hrs by fluorescence assay. Type of series: cell-free. Summed up: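 Donor liposomes (12% v/v) and compound in DMSO (2% v/v) added to human plasma (86% v/v) and incubated at 37 °C for 24 h. Transfer was taken as the fluorescence change at 510/520 nm, compared with a DMSO control.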

Series [4] in a line: Oral bioavailability in rat. Type of series: ADME, organism-based. Particulars: in vivo.
Series [5] is described as follows: Half life in rat plasma. Type of series: ADME, organism-based.
The nature of series [6]: Half life in mouse plasma. Type of series: ADME, organism-based.
A short description of series [7]: Oral bioavailability in dog. Type of series: ADME, organism-based, Canis lupus familiaris. Particulars: in vivo.
Series [8] can be described thus: Half life in dog plasma. Type of series: ADME, organism-based, Canis lupus familiaris.

A word on the IC50: it is the concentration that gives 50% inhibition. Usually bioavailability stands for the share of a dose that reaches the circulation, judged against a reference dose that is usually intravenous. By half-life is commonly meant the time in which the quantity being followed falls by half. Higher therefore signals slow decline.

Where only a bound is given, the exact number is not on record here.

Turning to `CC1(C)Cc2nc(C3CCCC3)c(C(=O)c3ccc(C(F)(F)F)cc3)c(C3CCN(C(=O)OCc4ccccc4)CC3)c2[C@@H](O)C1`, in series [1], the half-inhibitory concentration (IC50) came out at 500 nM.

Consider `CC1(C)Cc2nc(C3CCCC3)c(C(=O)c3ccc(C(F)(F)F)cc3)c(CN3CCCCC3)c2[C@@H](O)C1`, for which the IC50 in series [1] was determined as 15000 nM.

`CC1(C)Cc2nc(C3CCCC3)c(C(=O)c3ccc(C(F)(F)F)cc3)c(CCl)c2[C@@H](O)C1`: in series [1], the IC50 was found to be 15000 nM.

For `O=C(c1ccc(C(F)(F)F)cc1)c1c(C2CCCC2)nc2c(c1C1CCCCC1)[C@@H](O)CC1(CCC1)C2`, the concentration for half-maximal inhibition (IC50) in series [1] was found to be 55 nM.

For `CCC(C)c1c(C(=O)c2ccc(C(F)(F)F)cc2)c(C2CCCC2)nc2c1[C@@H](O)CC(C)(C)C2` (stereo not given in full), the half-maximal inhibitory concentration (IC50) in series [1] amounted to 2000 nM.

Regarding `CC1(C)Cc2nc(C3CCCC3)c(C(=O)c3ccc(C(F)(F)F)cc3)c(CC(F)(F)F)c2[C@@H](O)C1`, the IC50 in series [1] is 3000 nM.

As to `CCOC(=O)c1c(C(=O)c2ccc(C(F)(F)F)cc2)c(C2CCCC2)nc2c1[C@@H](O)CC(C)(C)C2`, in series [1], the IC50 was greater than 20000 nM.

Turning to `CC1(C)Cc2nc(C3CCCC3)c(C(=O)c3ccc(C(F)(F)F)cc3)c(C3CCNCC3)c2[C@@H](O)C1`, the IC50 in series [1] is greater than 20000 nM.

Take `CC(C)c1nc2c(c(C3CCCCC3)c1[C@@H](O)c1ccc(C(F)(F)F)cc1)[C@@H](O)CC1(CCC1)C2`: in series [1], the half-inhibitory concentration (IC50) was 70 nM.

For the molecule `CC1(C)Cc2nc(C3CCCC3)c(C(=O)c3ccc(C(F)(F)F)cc3)c(C3CCCCC3)c2[C@@H](O)C1`, the IC50 in series [1] was found to be 60 nM.

On to `CC1(C)Cc2nc(C3CCCC3)c(C(=O)c3ccc(C(F)(F)F)cc3)c(N3CCCC3)c2[C@@H](O)C1`, for which, in series [1], the IC50 came to 4000 nM.

For `CC(C)c1nc2c(c(C3CCCCC3)c1[C@@H](F)c1ccc(C(F)(F)F)cc1)[C@@H](O)CC(C)(C)C2`, the 50% inhibitory concentration (IC50) in series [2] was determined as 23 nM; in series [1], 30 nM; in series [3] it was 75 nM.

Consider `CC1(C)Cc2nc(C3CCCC3)c([C@@H](F)c3ccc(C(F)(F)F)cc3)c(C3CCCCC3)c2[C@@H](O)C1`, for which the bioavailability was determined as 44% in series [4] and 74% in series [7]. Also, the half-life in series [5] is 7.2 h; in series [6] it was 5 h; in series [8], 8.6 h. Also, the 50% inhibitory concentration (IC50) in series [2] came out at 7 nM; in series [1] it was 25 nM; in series [3], 50 nM.

`CC1(C)Cc2nc(C3CCCC3)c(Cc3ccc(C(F)(F)F)cc3)c(C3CCCCC3)c2[C@@H](O)C1`: the IC50 worked out at 39 nM in series [1] and 300 nM in series [3].

`CC(C)c1nc2c(c(C3CCCCC3)c1[C@@H](F)c1ccc(C(F)(F)F)cc1)[C@@H](O)CC1(CCC1)C2`: the 50% inhibitory concentration (IC50) in series [2] worked out at 33 nM; in series [1], 17 nM; in series [3], 70 nM.

For `O[C@@H](c1ccc(C(F)(F)F)cc1)c1c(C2CCCC2)nc2c(c1C1CCCCC1)[C@@H](O)CC1(CCC1)C2`, in series [1], the IC50 was determined as 100 nM.

Take `O[C@H]1CC2(CCC2)Cc2nc(C3CCCC3)c([C@@H](F)c3ccc(C(F)(F)F)cc3)c(C3CCCCC3)c21`: the IC50 came out at 62 nM in series [2], 22 nM in series [1] and 60 nM in series [3].

Turning to `CC1(C)Cc2nc(C3CCCC3)c([C@@H](F)c3ccc(C(F)(F)F)cc3)c(-c3ccc(F)cc3)c2[C@@H](O)C1`, in series [1], the concentration for half-maximal inhibition (IC50) is 31 nM.

For the molecule `CC(C)c1nc2c(c(-c3ccc(F)cc3)c1[C@@H](F)c1ccc(C(F)(F)F)cc1)[C@@H](O)CC1(CCC1)C2`, the IC50 in series [1] amounted to 24 nM.

On to `CCc1c(C(=O)c2ccc(C(F)(F)F)cc2)c(C2CCCC2)nc2c1[C@@H](O)CC(C)(C)C2`, for which the IC50 in series [1] worked out at 4500 nM.

As for `CC(C)c1nc2c(c(C3CCCCC3)c1C(=O)c1ccc(C(F)(F)F)cc1)[C@@H](O)CC1(CCC1)C2`, in series [1], the concentration for half-maximal inhibition (IC50) was determined as 33 nM.

`CC1(C)Cc2nc(C3CCCC3)c(C(=O)c3ccc(C(F)(F)F)cc3)c(C3CC3)c2[C@@H](O)C1`: the concentration for half-maximal inhibition (IC50) in series [1] amounted to 3000 nM.

In the case of `CC1(C)Cc2nc(C3CCCC3)c(C(=O)c3ccc(C(F)(F)F)cc3)c(C3CCCC3)c2[C@@H](O)C1`, the IC50 in series [1] is 90 nM.

Take `O=C(c1ccc(C(F)(F)F)cc1)c1c(C2CCCC2)nc2c(c1C1CCCC1)[C@@H](O)CC1(CCC1)C2`: the IC50 in series [1] was 70 nM.

Regarding `CC(C)c1nc2c(c(C3CCCCC3)c1C(=O)c1ccc(C(F)(F)F)cc1)[C@@H](O)CC(C)(C)C2`, the IC50 in series [1] is 70 nM.

Turning to `CCCCCc1c(C(=O)c2ccc(C(F)(F)F)cc2)c(C2CCCC2)nc2c1[C@@H](O)CC(C)(C)C2`, in series [1], the half-inhibitory concentration (IC50) was 2000 nM.

As to `CC(C)c1c(C(=O)c2ccc(C(F)(F)F)cc2)c(C2CCCC2)nc2c1[C@@H](O)CC(C)(C)C2`, the half-inhibitory concentration (IC50) in series [1] is 600 nM.

Consider `CC(C)c1c(C(=O)c2ccc(C(F)(F)F)cc2)c(C2CCCC2)nc2c1[C@@H](O)CC1(CCC1)C2`, for which the IC50 in series [1] came out at 300 nM.

Consider `CCCc1c(C(=O)c2ccc(C(F)(F)F)cc2)c(C2CCCC2)nc2c1[C@@H](O)CC1(CCC1)C2`, for which the IC50 in series [1] was determined as 600 nM.

As for `CC(C)c1nc2c(c(C3CCCCC3)c1[C@@H](O)c1ccc(C(F)(F)F)cc1)[C@@H](O)CC(C)(C)C2` (relative stereo), in series [1], the half-maximal inhibitory concentration (IC50) was 80 nM.

In the case of `CC1(C)Cc2nc(C3CCCC3)c([C@@H](O)c3ccc(C(F)(F)F)cc3)c(C3CCCCC3)c2[C@@H](O)C1` (relative stereo), the concentration for half-maximal inhibition (IC50) in series [1] is 100 nM.

(Values after ChEMBL document CHEMBL1154929, “Novel tetrahydrochinoline derived CETP inhibitors” (Bioorg Med Chem Lett, 2010).)
